Results taken from publication PMC3587690 (Bioorganic & medicinal chemistry, 2012).

What was measured:
[1] = test system: A549, MCF-7, MDA-MB-231 and MDA-MB-468; assay: MTT growth inhibition, average of four cancer cell lines; assay type: cell-based; conditions: read-out: GI50 Average
Summary of the method: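 Each of the four lines, grown in DMEM with 10% FBS at 37 °C and 5% CO2, was incubated with the test compound for 72 h, and growth was read by MTT absorbance at 570 nm. Percent growth was 100 × (treated − time-0)/(medium control − time-0). GI50 came from non-linear regression of the growth–concentration curve, and the four mean GI50s were averaged. Single experiments were run in duplicate where no SD is given.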

[2] = test system: MCF-7 cells expressing VP16-CREB; assay: MTT assay in MCF-7 cells expressing VP16-CREB versus parental MCF-7; assay type: cell-based; conditions: 48 h
Summary of the method: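 MCF-7 cells were lipofected with a plasmid encoding Flag-tagged VP16-CREB. From 2 days post-transfection they were selected in 2 mg/mL G418 until a stable colony formed, and expression was checked by anti-FLAG blot. The stable line and parental MCF-7 were treated in triplicate for 48 h, and live cells were quantified by MTT. Student's t-test was used.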

[3] = test system: CREB-mediated gene transcription in HEK 293T cells; conditions: cited from earlier work
[4] = biological target: KIX–KID interaction (Homo sapiens, UniProt Q92793); conditions: cited from earlier work
Sequence of KIX–KID interaction (Q92793 587-666 limits assumed): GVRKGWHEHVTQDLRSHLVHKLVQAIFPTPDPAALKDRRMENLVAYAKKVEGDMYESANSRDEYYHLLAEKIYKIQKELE

[5] = test system: NCI-60 cancer cell panel; assay: NCI-60 cancer cell panel; assay type: cell-based; conditions: Fig. S1
[6] = test system: human foreskin fibroblast (HFF) cells; assay: HFF growth inhibition, trypan blue exclusion assay; assay type: cell-based; conditions: 48 h
Summary of the method: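 HFF cells were maintained in DMEM with 10% FBS and penicillin/streptomycin at 37 °C under 5% CO2. Cells were treated with increasing test compound concentrations in triplicate for 48 h, and live cells were counted by trypan blue exclusion.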

[7] = test system: poly (ADP-ribose) polymerase (PARP); assay: Western blot of PARP cleavage in A549 cells; assay type: cell-based; conditions: 48 h
Summary of the method: (§1)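 Exponentially growing A549 cells were treated with different test compound concentrations for 48 h and washed twice in cold PBS (pH 7.4). They were lysed in NP-40 buffer (50 mM Tris-HCl pH 8.0, 5 mM EDTA, 150 mM NaCl, 1 mM DTT, 0.5% NP-40) containing 8 M urea. Equal protein was run on 10% SDS-PAGE, transferred to PVDF and probed with specific antibodies, using GAPDH as the loading control.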

[8] = test system: normal human mammary epithelial cells (HMEC); assay: HMEC growth inhibition, trypan blue exclusion assay; assay type: cell-based; conditions: 10 µM and lower, 48 h
Summary of the method: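 Proliferating normal HMEC were cultured routinely in MEGM complete medium with penicillin/streptomycin at 37 °C under 5% CO2. On the day of treatment the medium was changed to DMEM with 10% FBS. Cells were exposed to various test compound concentrations in triplicate for 48 h, then live cells were counted by trypan blue exclusion. One-way ANOVA was used.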

[9] = test system: p21; assay: Western blot of p21 in A549 cells; assay type: cell-based; conditions: all concentrations tested, 48 h
Summary of the method: as §1

[10] = test system: p53-mediated gene transcription; assay: p53 transcription reporter assay; assay type: cell-based; conditions: transcription reporter assay (Fig. S2)
[11] = test system: Bcl-2; assay: Western blot of Bcl-2 in A549 cells; assay type: cell-based; conditions: increasing concentrations, 48 h
Summary of the method: as §1

[12] = test system: Bcl-2; assay: qRT-PCR of bcl-2 transcript in A549 cells; assay type: cell-based; conditions: 4 h
Summary of the method: (§2)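 Exponentially growing A549 cells were treated in duplicate for 4 h. Total RNA was extracted and DNase-treated at 37 °C for 30 min, then cDNA was made with random primers. Transcripts were quantified by SYBR Green qPCR, normalised to HPRT, using the 2−ΔΔCt method. One-way ANOVA was used.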

[13] = test system: VP16-CREB-mediated gene transcription; conditions: cited from earlier work
[14] = test system: VEGF; assay: VEGF ELISA assay of A549 culture media; assay type: cell-based; conditions: A549 cells, 24 h
Summary of the method: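 A549 cells were treated in duplicate with the indicated test compound concentrations for 24 h. VEGF in the culture medium was measured by ELISA and normalised to medium protein concentration. One-way ANOVA was used.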

[15] = test system: VEGF; assay: qRT-PCR of VEGF transcript in A549 cells; assay type: cell-based; conditions: 4 h
Summary of the method: as §2

[16] = test system: A549 cells; assay: Annexin-V/PI flow cytometry apoptosis assay; assay type: cell-based; conditions: 10 µM, 48 h, vehicle […]
[17] = test system: p21; assay: qRT-PCR of p21 transcript in A549 cells; assay type: cell-based; conditions: 4 h
Summary of the method: as §2

SMILES: O=C(Nc1ccc(F)c(Cl)c1)c1cc2ccccc2cc1O [Compound 1l, N-(3-Chloro-4-fluorophenyl)-3-hydroxy-2-naphthamide]
- GI50 [1]: 3.39 µM

SMILES: CN(C(=O)c1cc2ccccc2cc1O)c1ccc(Cl)cc1 [Compound 11]
- sensitivity of MCF-7 cells expressing VP16-CREB compared to parental MCF-7 cells [2]: equally effective
- inhibition of CREB's activity [3]: did not inhibit
- inhibition of KIX–KID interaction [4]: did not inhibit

SMILES: O=C(Nc1ccc(O)cc1)c1cc2ccccc2cc1O [Compound 1h, 3-Hydroxy-N-(4-hydroxyphenyl)-2-naphthamide]
- GI50 [1]: > 50.8 µM

SMILES: O=C(Nc1cnccn1)c1cc2ccccc2cc1O [Compound 10c, 3-Hydroxy-N-(pyrazin-2-yl)-2-naphthamide]
- GI50 [1]: > 47.2 µM

SMILES: COc1ccc(NC(=O)c2cc3ccccc3cc2O)cc1 [Compound 1j, 3-Hydroxy-N-(4-methoxyphenyl)-2-naphthamide]
- GI50 [1]: 61.7 µM

SMILES: O=C(Nc1ccccc1Cl)c1cc2ccccc2cc1O [Compound 1c, N-(2-Chlorophenyl)-3-hydroxy-2-naphthamide]
- GI50 [1]: 7.73 µM

SMILES: O=C(Nc1ccc(Br)cc1)c1cc2ccccc2cc1O [Compound 1e, N-(4-Bromophenyl)-3-hydroxy-2-naphthamide]
- GI50 [1]: 5.59 µM

SMILES: O=C(Nc1ccc(F)cc1)c1cc2ccccc2cc1O [Compound 1d, N-(4-Fluorophenyl)-3-hydroxy-2-naphthamide]
- GI50 [1]: 6.29 µM

SMILES: O=C(Nc1ccc(C(F)(F)F)cc1)c1cc2ccccc2cc1O [Compound 1i, 3-Hydroxy-N-(4-trifluoromethylphenyl)-2-naphthamide]
- GI50 [1]: 33.8 µM

SMILES: O=C(Nc1cccc(Cl)c1)c1cc2ccccc2cc1O [Compound 1b, N-(3-Chlorophenyl)-3-hydroxy-2-naphthamide]
- GI50 [1]: 3.4 µM

SMILES: O=C(Nc1ccc(I)cc1)c1cc2ccccc2cc1O [Compound 1f, 3-Hydroxy-N-(4-iodophenyl)-2-naphthamide]
- GI50 [1]: 6.52 µM

SMILES: O=C(Nc1ccc(Cl)cc1)c1cc2ccccc2cc1O [Compound 1a, naphthol AS-E]
- growth inhibition in NCI-60 panel [5]: inhibited the growth of most of the cancer cells
- toxicity to HFF cells (number of live cells) [6]: did not observe significant toxicity
- cleavage of PARP [7]: observed
- toxicity to HMEC (number of live cells) [8]: little or no toxicity
- expression of p21 protein [9]: unchanged
- sensitivity of MCF-7 cells expressing VP16-CREB compared to parental MCF-7 cells [2]: more resistant
- inhibition of p53-mediated gene transcription [10]: not inhibited
- expression level of Bcl-2 protein [11]: decreased
- GI50 [1]: 2.38 µM
- transcript level of bcl-2 [12]: decreased
- inhibition of VP16-CREB-mediated gene transcription [13]: did not inhibit
- expression of VEGF in culture media [14]: down-regulated
- transcript level of VEGF [15]: decreased
- cells undergoing apoptosis (annexin+/PI−) [16]: Up to 19.4%
- transcript level of p21 [17]: essentially unchanged

SMILES: O=C(Nc1ccc(F)c(F)c1)c1cc2ccccc2cc1O [Compound 1k, N-(3,4-Difluorophenyl)-3-hydroxy-2-naphthamide]
- GI50 [1]: 5.35 µM

SMILES: O=C(Nc1ccccn1)c1cc2ccccc2cc1O [Compound 10a, 3-Hydroxy-N-(pyridin-2-yl)-2-naphthamide]
- GI50 [1]: 33 µM

SMILES: O=C(Nc1ccncc1)c1cc2ccccc2cc1O [Compound 10b, 3-Hydroxy-N-(pyridin-4-yl)-2-naphthamide]
- GI50 [1]: 34.9 µM

SMILES: Nc1ccc(NC(=O)c2cc3ccccc3cc2O)cc1 [Compound 1g, N-(4-Aminophenyl)-3-hydroxy-2-naphthamide]
- GI50 [1]: > 59.1 µM
